# Most compounds without a hit are left out; they make up all but 3.5% or so of the library.
# ERb SRC1 inh: inhibitors of ERβ-SRC1 coactivator interaction, primary screen, biochemical, TR-FRET, ERβ LBD, SRC-1 peptide | inhibition, % at 25.6 µM | TR-FRET ER-beta LBD / SRC1-Cy5 peptide binding; receptor agonist-loaded with 1 µM estradiol | 1.3% of 86,000 active | Estrogen receptor beta (Homo sapiens), Q92731;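 active = compounds whose percent inhibition of the receptor-coactivator binding signal exceeds about 50% in the single-dose screen, limit read from the data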;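 note: 0% = receptor plus peptide wells without compound and 100% = peptide-only wells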
# ERa SRC1 pot: enhancers of ERα–SRC-1 coactivator binding, primary screen, biochemical, TR-FRET, ERα LBD, low estradiol | Estrogen receptor (Homo sapiens), P03372 | TR-FRET ERalpha-LBD/SRC-Cy5 coactivator binding, 2 h; 100 = basal binding, no effect | coactivator binding (% of control), % at 25.6 µM | 1.3% of 86,000 active; in the data active = activity above about 200%;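 note: binding measured in presence of low estradiol as agonist stimulus; 0% = peptide alone without receptor and 100% = receptor with peptide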
# sEH inh: soluble epoxide hydrolase inhibitors, primary screen, biochemical, human sEH | inhibition, % at 2 µM | 0.34% of 91,000 active | AID 707, 2007 | recombinant human sEH enzymatic activity assay; in the data active = inhibition above about 80%
# ERa SRC1 inh: ERα–SRC-1 coactivator interaction inhibitors, primary screen, biochemical, TR-FRET, ERα LBD, estradiol-bound; Estrogen receptor (Homo sapiens), P03372; TR-FRET ER-alpha LBD / SRC-1 peptide; inhibition, % at 25.6 µM; 1.7% of 86,000 active; AID 629, 2007; in the data active = inhibition above about 50%;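 note: 0% = receptor plus peptide control and 100% = peptide only without receptor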
# Rev-RRE block: HIV-1 Rev-RRE binding inhibitors, primary screen, biochemical, FRET, protein-RNA interaction | inhibition, % at 8 µM | P05866 | 0.79% of 97,000 active | Rev peptide-RRE RNA binding;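 active = inhibition above the screen-wide mean plus 3 SD, cut at about 35% in these data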;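 note: 0% = median DMSO wells and 100% = median Neomycin B control wells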
#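 assay system = Cy5-tagged RRE RNA duplex with fluorescein-tagged Rev peptide | incubation = 5 + 15 min at 25 °C | also added = labelled Rev peptide | measure = % inhibition of FRET ratio versus controls | benchmarks = DMSO wells as 0% and neomycin B wells as 100% inhibition | measured by = FRET fluorescence readout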
# sEH act: soluble epoxide hydrolase activators, primary screen, biochemical, human sEH; Bifunctional epoxide hydrolase 2 (Homo sapiens), P34913; purified human sEH enzymatic activity, activator screen; activation, % at 2 µM; 0.04% of 91,000 active; AID 717, 2007; in the data active = activation above about 37%
# Numbers without * were called inactive; x = no result shown; + = active, no number; [ ] = dose if it differs, or a comment.
SMILES,ERb SRC1 inh,ERa SRC1 pot,sEH inh,ERa SRC1 inh,Rev-RRE block,sEH act
COCCn1c(-c2ccc(-c3ccccc3Cl)o2)nc2c1c(=O)[nH]c(=O)n2CC(C)C,9,208*,-1,8,13,4
O=C(Nc1nc(-c2ccncc2)cs1)c1ccco1,49,-1,-2,98*[fluorescence artefact?],14,-1
CCOc1cc2[nH]c(=O)n(CCC(=O)N3CCN(c4ccccc4OC)CC3)c(=O)c2cc1OCC,1,102,9,-4,1,-8
COc1ccc(-c2cc(C(=O)Nc3cccc(C(C)=O)c3)no2)cc1,10,228*[fluorescence artefact?],8,16,5,-9
CC(C)CN1C(=O)c2ccc(C(=O)NCc3ccc4c(c3)OCO4)cc2C1=O,-12,109,81*,-2,15,-82
Cc1ccc(C)c2[nH]c(=O)c(C(c3nnnn3Cc3ccccc3)N3CCc4ccccc4C3)cc12 (configuration not stated),50,294*[fluorescence artefact?],0,51*[fluorescence artefact?],8,0
COc1ccc(OC)c(N2C(=O)[C@@H]3C(c4ccccc4Cl)=NO[C@@H]3C2=O)c1,79*,23,-4,79*,-8,3
CC(=O)Nc1ccc(CN2CCN(c3cccc(C(F)(F)F)c3)CC2)cc1,3,101,-11,-7,7,12
Cc1nc(SCC(=O)NCc2ccccc2)c2oc3ccccc3c2n1,-12,+[fluorescence artefact?],5,0,1,-3
CC1CC(C)CN(C(=O)c2ccc3c(c2)N(Cc2ccccc2)CCS3)C1 (configuration not stated),5,91,x,5,0,x
O=C(Nc1ccc(N2CCCC2)cc1)C(c1ccccc1)c1ccccc1,27,7,5,60*,12,-4
O=C(CSc1ncnc2c1oc1ccccc12)Nc1ccc2c(c1)OCCO2,57*[fluorescence artefact?],765*[fluorescence artefact?],52,43,5,-50
CC(C)(C)OC(=O)C1C(=O)CC(C)(O)C(C(=O)OC(C)(C)C)C1c1cccnc1 (configuration not stated),-12,102,6,2,2,-5
Cc1ccc2nc(SCC(=O)N3CCOCC3)[nH]c2c1,1,92,-9,-1,6,3
Cc1cc2ccccc2n1CCNC(=O)Cc1ccccc1,1,65,x,3,-1,x
CCOC(=O)c1c(C)nc2c(c1-c1ccc(OC)c(OC)c1)C(=O)c1ccccc1-2,x,x,2,x,6,-1
Cc1cccc2cc(C(c3nnnn3CC3CCCO3)N3CCc4ccccc4C3)c(=O)[nH]c12 (configuration not stated),-13,102,x,2,7,x
COc1cccc(C(=O)NC2CC3CCCC(C2)N3CC(=O)Nc2ccccc2)c1 (configuration not stated),99*[fluorescence artefact?],8,x,97*[fluorescence artefact?],8,x
COc1ccc(-c2nc(C#N)c(N3CCC(C(N)=O)CC3)o2)cc1,-13,91,-2,-4,5,2
Cc1cccc(N2CCN(C(=O)c3ccccc3NC(=O)C3CC=CCC3C(=O)O)CC2)c1 (configuration not stated),x,x,-16,x,3,16
C=C1CC(C)OC(c2ccccc2OCC(O)CN2CCCCC2)C1 (configuration not stated),-7,123,4,-30,-2,-3
COc1ccc(-c2nnc(SCC(=O)c3[nH]c(C)c(C(C)=O)c3C)o2)cc1,32,275*,3,22,-6,-2
CCOc1ccc(C2=Nn3c(nnc3-c3ccccc3)SC2)cc1Cl,1,108,-12,23,11,12
Cn1nc(C(=O)Nc2cccc(C(F)(F)F)c2)c2ccccc2c1=O,x,x,-10,x,11,9
CC[n+]1c(/C=C/Nc2ccccc2)oc2ccccc21,x,x,2,x,52*,0
CCCC(=O)Nc1ccc2oc(-c3ccncc3)nc2c1,1,111,14,6,4,-15
